Rows were chosen to be rich in hits. Some 1.3% of all compounds tested hit in one or more screens of this group.
NR2E3 ag-1 = NR2E3 (human) agonism; GST-NR2E3/biotin-RetCOR TR-FRET, 1536-well; inhibition of corepressor binding, % at 4.78 µM; hit rate 0.12% among 320,000;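 active = percent inhibition above the cutoff of mean plus 3 SD of all tested compounds, set per screening campaign, cut at about 20% in these data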;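 note: 0% = DMSO wells and 100% = biotin wells as full block of FRET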
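System: GST-tagged NR2E3 plus biotinylated RetCOR corepressor; Amount: 1.35 nM GST-tagged NR2E3 final; Dosing: single nominal compound dose of 4.8 µM; Schedule: 5 h incubation at 4 °C; Technique: TR-FRET with europium anti-GST and streptavidin-D2, 340 nm excitation; Controls: biotin wells as high control, 0.6% DMSO wells as low control.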
PP1 counter = counter-screen for PP5 inhibitors: inhibitors of human PP1-alpha. hit rate 0.9% among 320,000. inhibition, % at 6.7 µM. P62136. purified PP1alpha, OMFP fluorescence;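 active = inhibition above the mean inhibition of all tested compounds plus 3 SD, computed separately for each screening campaign, cut at about 15% in these data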
Target sequence (P62136 whole entry, looked up): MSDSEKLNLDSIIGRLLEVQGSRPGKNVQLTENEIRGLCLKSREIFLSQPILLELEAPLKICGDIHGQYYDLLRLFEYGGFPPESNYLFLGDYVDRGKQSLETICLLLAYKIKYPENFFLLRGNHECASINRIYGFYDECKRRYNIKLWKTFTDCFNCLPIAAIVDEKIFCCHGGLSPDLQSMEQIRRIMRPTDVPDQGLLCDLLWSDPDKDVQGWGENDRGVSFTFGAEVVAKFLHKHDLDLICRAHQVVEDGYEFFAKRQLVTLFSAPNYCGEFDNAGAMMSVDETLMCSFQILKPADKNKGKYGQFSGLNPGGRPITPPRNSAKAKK
PP5 primary = PP5 (human) phosphatase inhibition; purified PP5c, OMFP substrate fluorescence; hit rate 0.18% among 320,000; AID 1987; inhibition, % at 6.7 µM;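 active = inhibition above the campaign's mean inhibition across all tested compounds plus 3 SD, cut at about 9.5% in these data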;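 note: 0% = DMSO only and 100% = 100 µM cantharidin control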
NR2E3 ag-2 = activates human NR2E3 receptor; AID 602229; Q9Y5X4; CHO-S Gal4-NCOR/VP16-NR2E3 two-hybrid, luciferase; inhibition of corepressor binding, % at 3.98 µM; hit rate 0.35% among 360,000;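 active = inhibition above the mean of all tested compounds plus 3 SD, cut at about 70% in these data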;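 note: 0% = DMSO with NR2E3 transfected cells and 100% = cells lacking NR2E3 construct; higher means lower luciferase signal from less NR2E3 corepressor binding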
NR2E3 ag conf = NR2E3 agonism confirmed in two-hybrid assay. CHO-S mammalian two-hybrid NR2E3-NCOR, luciferase luminescence. inhibition, % at 3.98 µM. hit rate 51% among 2,300. shares compounds with NR2E3 ag-2;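 active = average inhibition above a cutoff equal to the mean inhibition of all tested compounds plus one SD, cut at about 70% in these data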;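 note: 0% = DMSO in NR2E3 cells and 100% = DMSO in cells lacking NR2E3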
GAL4-VP16 luc = counter-screen for NR2E3 agonists: GAL4-VP16 reporter inhibitors. inhibition, % at 3.98 µM. shares compounds with NR2E3 ag-2. CHO-S GAL4-VP16 luciferase reporter, luminescence. hit rate 29% among 2,300;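 active = mean inhibition above a cutoff equal to the average over all tested compounds plus one standard deviation, cut at about 70% in these data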;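 note: luciferase from a UAS reporter driven by GAL4-VP16 transactivation; 0% = DMSO with VP16-transfected cells and 100% = DMSO with cells lacking VP16; higher means less reporter light so more repression of VP16 activity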
Starred values were filed as active, the others as inactive.

Results for C#CCOCCOCCOCCNc1nc(N2CCN(C(=O)CCCCCCCCCCNC(=O)[C@H](CCC(=O)O)n3cc(CCCCCN)nn3)CC2)nc(N2CCN(C(=O)CCCCCCCCCCNC(=O)[C@@H]([C@H](C)O)n3cc(C)nn3)CC2)n1 ?
NR2E3 ag-1: 3.5; PP1 counter: 4.0; PP5 primary: 2.5; NR2E3 ag-2: -38.0

Results for Cc1ccc(S(=O)(=O)NCCC2=CCCCC2)cc1C(N)=O ?
NR2E3 ag-1: -0.9; PP1 counter: -4.3; PP5 primary: -0.8; NR2E3 ag-2: 75.0*; NR2E3 ag conf: 83.8*; GAL4-VP16 luc: 62.0

What do the screens show for `Cc1[nH]n2c(=O)c3c(nc2c1-c1cccc2ccccc12)CCC3`?
NR2E3 ag-1: 8.2; PP1 counter: -1.5; PP5 primary: -1.1; NR2E3 ag-2: -0.8

Results for Cn1c2ccccc2c(=O)c2ccc(C#CC3(O)CCCCC3)cc21 ?
NR2E3 ag-1: -2.9; PP1 counter: 3.6; PP5 primary: -2.3; NR2E3 ag-2: 56.3; NR2E3 ag conf: 16.9; GAL4-VP16 luc: -80.9

Results for O=C(NCCc1ccccc1F)c1ccc2c(c1)OCCO2 ?
NR2E3 ag-1: 0.6; PP1 counter: -3.2; PP5 primary: -0.1; NR2E3 ag-2: 72.2*; NR2E3 ag conf: 64.8; GAL4-VP16 luc: 40.9

What do the screens show for `Cc1ccc(N=c2c([N+](=O)[O-])nn(-c3ccc4c(c3)OCCO4)n2O)cc1F`?
NR2E3 ag-1: 1.2; PP1 counter: 0.8; PP5 primary: -1.1; NR2E3 ag-2: 81.8*; NR2E3 ag conf: 62.6; GAL4-VP16 luc: 48.9

What do the screens show for `COc1ccc(Cl)cc1Cn1c(C)c(C(=O)NCc2ccc(F)cc2)sc1=O`?
NR2E3 ag-2: 48.8; NR2E3 ag conf: 45.3; GAL4-VP16 luc: 1.4

What do the screens show for `O=C(c1ccco1)N1CCCC(c2nc3c(nnn3Cc3c(Cl)cccc3Cl)c(=O)[nH]2)C1` (centres undefined)?
NR2E3 ag-1: 1.8; PP1 counter: -1.0; PP5 primary: 1.2; NR2E3 ag-2: -34.8

Results for O=C(NNc1ccccc1)C(=O)NNc1ccccc1 ?
NR2E3 ag-2: 52.6; NR2E3 ag conf: 51.8; GAL4-VP16 luc: 9.2

Results for O=C(NCc1cccnc1)c1cc(C2CCCN(C(=O)c3cccs3)C2)on1 (centres undefined) ?
NR2E3 ag-2: 9.9

Results for COc1ccc(/C=N/Nc2cc(OC)ncn2)cc1 ?
NR2E3 ag-1: -2.2; PP1 counter: -3.2; PP5 primary: 5.6; NR2E3 ag-2: -119.5

How did O=[N+]([O-])c1nn(-c2ccc3c(c2)OCCO3)n(O)c1=Nc1ccccc1 do in these assays?
NR2E3 ag-1: 1.9; PP1 counter: -6.6; PP5 primary: -0.3; NR2E3 ag-2: 95.0*; NR2E3 ag conf: 82.6*; GAL4-VP16 luc: 77.0*

Results for Nc1ccc(C(=O)Nc2ccc(Nc3ccncc3)cc2)cc1 ?
NR2E3 ag-1: -4.0; PP1 counter: -2.5; PP5 primary: -1.9; NR2E3 ag-2: 4.5

What do the screens show for `CCOC(=O)C1=C(c2ccccc2)Nc2ncnn2C1c1ccc(C(=O)O)cc1` (centres undefined)?
NR2E3 ag-1: -5.2; PP1 counter: -3.6; PP5 primary: -2.7; NR2E3 ag-2: -4.2

What do the screens show for `Cc1cc(C)cc(N=c2c([N+](=O)[O-])nn(-c3ccc4c(c3)OCCO4)n2O)c1`?
NR2E3 ag-1: -4.7; PP1 counter: -2.0; PP5 primary: 1.1; NR2E3 ag-2: 50.1; NR2E3 ag conf: 60.9; GAL4-VP16 luc: 12.2

How did CC(=NNC(=S)N1CC2CCC(CC2)C1)c1cnccn1 do in these assays?
NR2E3 ag-2: 76.4*; NR2E3 ag conf: -20.4; GAL4-VP16 luc: -26.1

How did CC(C)(C)c1ccc(C(=O)O/N=C(\N)c2ccccn2)cc1 do in these assays?
NR2E3 ag-1: 6.1; PP1 counter: 1.6; PP5 primary: 1.8; NR2E3 ag-2: 105.8*; NR2E3 ag conf: 88.7*; GAL4-VP16 luc: 76.2*

What do the screens show for `CC(NC(=O)c1ccc(Br)s1)c1ccncc1` (centres undefined)?
NR2E3 ag-1: -2.7; PP1 counter: -2.9; PP5 primary: 0.8; NR2E3 ag-2: -5.1

Results for CN(CCO)c1cccc2c1S(=O)(=O)N[C@@H](Cc1ccccc1)CO2 ?
NR2E3 ag-2: -23.7

Results for Cc1ccc(N2CC(C(=O)Nc3nccs3)CC2=O)cc1Cl (centres undefined) ?
NR2E3 ag-1: 1.6; PP1 counter: -0.1; PP5 primary: 1.7; NR2E3 ag-2: 47.9; NR2E3 ag conf: 58.6; GAL4-VP16 luc: 20.8

What do the screens show for `COc1ccc(N2CCN(C(=O)c3ccc4c(c3)NC(=O)C(CSCc3ccccc3F)N4)CC2)cc1` (centres undefined)?
NR2E3 ag-2: 8.5
